Measurements taken from ChEMBL document CHEMBL2010735, “Bioactive hydroanthraquinones and anthraquinone dimers from a soft coral-derived Alternaria sp. fungus” (J Nat Prod, 2012).
pIC50: −log10 of the molar value. ≈ marks a conversion by molar mass, not a printed value.

Tested on: Vibrio parahaemolyticus
Assay: Antibacterial activity against Vibrio parahaemolyticus after 18 hrs by MTT assay
Assay type: functional
Settings: in the assay text read “by broth dilution assay” for “by MTT assay”
In short: (§1)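 Conventional broth dilution assay against a panel of nine bacterial strains including E. coli and S. albus; V. parahemolyticus also used as pathogenic test organism.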

Q: For COc1cc(O)c2c(c1)C(=O)c1cc(C)c(O)c(-c3c(OC)cc4c(c3O)C(=O)C3=C(C4=O)[C@@H](O)[C@](C)(O)[C@H](O)[C@H]3O)c1C2=O [ALTERPORRIOL C], which MIC is on record?
A: Its MIC is 2.5 µM (≈ 1.55 µg/mL).

Q: Which MIC does the source give for COc1cc(O)c2c(c1)C(=O)C1=C(C[C@@H](O)[C@@](C)(O)[C@@H]1O)C2=O [ALTERSOLANOL C] here?
A: Its MIC is 1.25 µM (≈ 0.4 µg/mL).

Q: Which MIC does the source give for O=C(O)c1cn(C2CC2)c2cc(N3CCNCC3)c(F)cc2c1=O [CIPROFLOXACIN] here?
A: The MIC was 0.16 µM (≈ 0.053 µg/mL).

Q: With COc1cc(O)c2c(c1)C(=O)c1cc(C)c(O)cc1C2=O [MACROSPORIN] as the compound, how does the MIC read?
A: The MIC was 5 µM (≈ 1.42 µg/mL).

Tested on: HepG2
Assay: Cytotoxicity against human HepG2 cells after 6 days by MTT assay
Assay type: functional, cell-based
Settings: HepG2, 144 h

Q: With COc1cc(O)c2c(c1)[C@H](O)[C@H]1C[C@](C)(O)[C@H](OC(C)=O)C[C@@H]1C2=O as the compound, how does the pIC50 read?
A: The pIC50 was less than 4.00.

Q: With COc1cc(O)c2c(c1)[C@H](O)[C@@H]1C[C@](C)(O)[C@H](O)C[C@H]1C2=O (relative stereo) as the compound, how does the pIC50 read?
A: Its pIC50 is less than 4.00.

Q: With COc1cc(O)c2c(c1)[C@H](O)[C@@H]1C(=C[C@@H](O)[C@@](C)(O)[C@@H]1O)C2=O (relative stereo) as the compound, how does the pIC50 read?
A: Its pIC50 is less than 4.00.

Q: With COc1cc(O)c2c(c1)[C@@H](O)[C@H]1C[C@](C)(O)[C@H](O)C[C@@H]1C2=O (relative stereo) [TETRAHYDROALTERSOLANOL C] as the compound, how does the pIC50 read?
A: Its pIC50 is less than 4.00.

Q: With COc1cc(O)c2c(c1)C(=O)c1cc(C)c(O)c(-c3c(OC)cc4c(c3O)C(=O)C3=C(C4=O)[C@@H](O)[C@](C)(O)[C@H](O)[C@H]3O)c1C2=O [ALTERPORRIOL C] as the compound, how does the pIC50 read?
A: Its pIC50 is 4.28.

Q: With COc1cc(O)c2c(c1)C(=O)C1=C(C[C@@H](O)[C@@](C)(O)[C@@H]1O)C2=O [ALTERSOLANOL C] as the compound, how does the pIC50 read?
A: Its pIC50 is 5.05.

Tested on: not listed separately
Assay: Cytotoxicity against human MCF7/ADR cells after 6 days by MTT assay
Assay type: functional, cell-based
Settings: NCI/ADR-RES, 144 h

Q: With COc1cc(O)c2c(c1)[C@H](O)[C@H]1C[C@](C)(O)[C@H](OC(C)=O)C[C@@H]1C2=O as the compound, how does the pIC50 read?
A: The pIC50 was less than 4.00.

Q: With COc1cc(O)c2c(c1)[C@H](O)[C@@H]1C[C@](C)(O)[C@H](O)C[C@H]1C2=O (relative stereo) as the compound, how does the pIC50 read?
A: Its pIC50 is less than 4.00.

Q: With COc1cc(O)c2c(c1)[C@H](O)[C@@H]1C(=C[C@@H](O)[C@@](C)(O)[C@@H]1O)C2=O (relative stereo) as the compound, how does the pIC50 read?
A: Its pIC50 is less than 4.00.

Q: With COc1cc(O)c2c(c1)[C@@H](O)[C@H]1C[C@](C)(O)[C@H](O)C[C@@H]1C2=O (relative stereo) [TETRAHYDROALTERSOLANOL C] as the compound, how does the pIC50 read?
A: The pIC50 was less than 4.00.

Q: With COc1cc(O)c2c(c1)C(=O)c1cc(C)c(O)c(-c3c(OC)cc4c(c3O)C(=O)C3=C(C4=O)[C@@H](O)[C@](C)(O)[C@H](O)[C@H]3O)c1C2=O [ALTERPORRIOL C] as the compound, how does the pIC50 read?
A: The pIC50 was 4.01.

Q: With COc1cc(O)c2c(c1)C(=O)C1=C(C[C@@H](O)[C@@](C)(O)[C@@H]1O)C2=O [ALTERSOLANOL C] as the compound, how does the pIC50 read?
A: The pIC50 was 5.49.

Tested on: not listed separately
Assay: Cytotoxicity against human Hep3B cells after 6 days by MTT assay
Assay type: functional, cell-based, Hep 3B2
Settings: 144 h

Q: With COc1cc(O)c2c(c1)[C@H](O)[C@H]1C[C@](C)(O)[C@H](OC(C)=O)C[C@@H]1C2=O as the compound, how does the pIC50 read?
A: The pIC50 was less than 4.00.

Q: With COc1cc(O)c2c(c1)[C@H](O)[C@@H]1C[C@](C)(O)[C@H](O)C[C@H]1C2=O (relative stereo) as the compound, how does the pIC50 read?
A: The pIC50 was less than 4.00.

Q: With COc1cc(O)c2c(c1)[C@H](O)[C@@H]1C(=C[C@@H](O)[C@@](C)(O)[C@@H]1O)C2=O (relative stereo) as the compound, how does the pIC50 read?
A: Its pIC50 is less than 4.00.

Q: With COc1cc(O)c2c(c1)[C@@H](O)[C@H]1C[C@](C)(O)[C@H](O)C[C@@H]1C2=O (relative stereo) [TETRAHYDROALTERSOLANOL C] as the compound, how does the pIC50 read?
A: Its pIC50 is less than 4.00.

Q: With COc1cc(O)c2c(c1)C(=O)c1cc(C)c(O)c(-c3c(OC)cc4c(c3O)C(=O)C3=C(C4=O)[C@@H](O)[C@](C)(O)[C@H](O)[C@H]3O)c1C2=O [ALTERPORRIOL C] as the compound, how does the pIC50 read?
A: Its pIC50 is 4.29.

Q: With COc1cc(O)c2c(c1)C(=O)C1=C(C[C@@H](O)[C@@](C)(O)[C@@H]1O)C2=O [ALTERSOLANOL C] as the compound, how does the pIC50 read?
A: The pIC50 was 5.09.

Tested on: Porcine reproductive and respiratory syndrome virus
Assay: Antiviral activity against Porcine reproductive and respiratory syndrome virus infected in CRL11171 cells assessed as inhibition of viral replication by RT-PCR analysis
Assay type: functional, cell-based
Settings: not given

Q: With COc1cc(O)c2c(c1)[C@@H](O)[C@H]1C[C@](C)(O)[C@H](O)C[C@@H]1C2=O (relative stereo) [TETRAHYDROALTERSOLANOL C] as the compound, how does the pIC50 read?
A: Its pIC50 is 4.19.

Q: With COc1cc(O)c2c(c1)C(=O)c1cc(C)c(O)c(-c3c(OC)cc4c(c3O)C(=O)C3=C(C4=O)[C@@H](O)[C@](C)(O)[C@H](O)[C@H]3O)c1C2=O [ALTERPORRIOL C] as the compound, how does the pIC50 read?
A: Its pIC50 is 4.41.

Tested on: PC-3
Assay: Cytotoxicity against human PC3 cells after 6 days by MTT assay
Assay type: functional, cell-based
Settings: PC-3, 144 h

Q: With COc1cc(O)c2c(c1)[C@H](O)[C@H]1C[C@](C)(O)[C@H](OC(C)=O)C[C@@H]1C2=O as the compound, how does the pIC50 read?
A: Its pIC50 is less than 4.00.

Q: With COc1cc(O)c2c(c1)[C@H](O)[C@@H]1C[C@](C)(O)[C@H](O)C[C@H]1C2=O (relative stereo) as the compound, how does the pIC50 read?
A: Its pIC50 is less than 4.00.

Q: With COc1cc(O)c2c(c1)[C@H](O)[C@@H]1C(=C[C@@H](O)[C@@](C)(O)[C@@H]1O)C2=O (relative stereo) as the compound, how does the pIC50 read?
A: The pIC50 was less than 4.00.

Q: With COc1cc(O)c2c(c1)[C@@H](O)[C@H]1C[C@](C)(O)[C@H](O)C[C@@H]1C2=O (relative stereo) [TETRAHYDROALTERSOLANOL C] as the compound, how does the pIC50 read?
A: The pIC50 was less than 4.00.

Q: With COc1cc(O)c2c(c1)C(=O)c1cc(C)c(O)c(-c3c(OC)cc4c(c3O)C(=O)C3=C(C4=O)[C@@H](O)[C@](C)(O)[C@H](O)[C@H]3O)c1C2=O [ALTERPORRIOL C] as the compound, how does the pIC50 read?
A: Its pIC50 is 4.57.

Q: With COc1cc(O)c2c(c1)C(=O)C1=C(C[C@@H](O)[C@@](C)(O)[C@@H]1O)C2=O [ALTERSOLANOL C] as the compound, how does the pIC50 read?
A: Its pIC50 is 5.12.

Tested on: Escherichia coli
Assay: Antibacterial activity against Escherichia coli after 18 hrs by MTT assay
Assay type: functional
Settings: in the assay text read “by broth dilution assay” for “by MTT assay”
In short: as §1

Q: For COc1cc(O)c2c(c1)C(=O)c1cc(C)c(O)c(-c3c(OC)cc4c(c3O)C(=O)C3=C(C4=O)[C@@H](O)[C@](C)(O)[C@H](O)[C@H]3O)c1C2=O [ALTERPORRIOL C], which MIC is on record?
A: Its MIC is 2.5 µM (≈ 1.55 µg/mL).

Q: Which MIC does the source give for COc1cc(O)c2c(c1)C(=O)C1=C(C[C@@H](O)[C@@](C)(O)[C@@H]1O)C2=O [ALTERSOLANOL C] here?
A: Its MIC is 0.62 µM (≈ 0.199 µg/mL).

Q: With O=C(O)c1cn(C2CC2)c2cc(N3CCNCC3)c(F)cc2c1=O [CIPROFLOXACIN] as the compound, how does the MIC read?
A: The MIC was 0.62 µM (≈ 0.205 µg/mL).

Q: With COc1cc(O)c2c(c1)C(=O)c1cc(C)c(O)cc1C2=O [MACROSPORIN] as the compound, how does the MIC read?
A: Its MIC is 2.3 µM (≈ 0.654 µg/mL).

Tested on: HCT-116
Assay: Cytotoxicity against human HCT116 cells after 6 days by MTT assay
Assay type: functional, cell-based
Settings: HCT-116, 144 h

Q: With COc1cc(O)c2c(c1)[C@H](O)[C@H]1C[C@](C)(O)[C@H](OC(C)=O)C[C@@H]1C2=O as the compound, how does the pIC50 read?
A: The pIC50 was less than 4.00.

Q: With COc1cc(O)c2c(c1)[C@H](O)[C@@H]1C[C@](C)(O)[C@H](O)C[C@H]1C2=O (relative stereo) as the compound, how does the pIC50 read?
A: Its pIC50 is less than 4.00.

Q: With COc1cc(O)c2c(c1)[C@H](O)[C@@H]1C(=C[C@@H](O)[C@@](C)(O)[C@@H]1O)C2=O (relative stereo) as the compound, how does the pIC50 read?
A: Its pIC50 is less than 4.00.

Q: With COc1cc(O)c2c(c1)[C@@H](O)[C@H]1C[C@](C)(O)[C@H](O)C[C@@H]1C2=O (relative stereo) [TETRAHYDROALTERSOLANOL C] as the compound, how does the pIC50 read?
A: Its pIC50 is less than 4.00.

Q: With COc1cc(O)c2c(c1)C(=O)c1cc(C)c(O)c(-c3c(OC)cc4c(c3O)C(=O)C3=C(C4=O)[C@@H](O)[C@](C)(O)[C@H](O)[C@H]3O)c1C2=O [ALTERPORRIOL C] as the compound, how does the pIC50 read?
A: Its pIC50 is 4.62.

Q: With COc1cc(O)c2c(c1)C(=O)C1=C(C[C@@H](O)[C@@](C)(O)[C@@H]1O)C2=O [ALTERSOLANOL C] as the compound, how does the pIC50 read?
A: The pIC50 was 5.66.

Tested on: Staphylococcus
Assay: Antibacterial activity against Staphylococcus albus after 18 hrs by MTT assay
Assay type: functional
Settings: in the assay text read “by broth dilution assay” for “by MTT assay”
In short: as §1

Q: Which MIC does the source give for COc1cc(O)c2c(c1)C(=O)c1cc(C)c(O)c(-c3c(OC)cc4c(c3O)C(=O)C3=C(C4=O)[C@@H](O)[C@](C)(O)[C@H](O)[C@H]3O)c1C2=O [ALTERPORRIOL C] here?
A: Its MIC is greater than 20 µM.

Q: For COc1cc(O)c2c(c1)C(=O)C1=C(C[C@@H](O)[C@@](C)(O)[C@@H]1O)C2=O [ALTERSOLANOL C], which MIC is on record?
A: Its MIC is 12 µM (≈ 3.84 µg/mL).

Q: For O=C(O)c1cn(C2CC2)c2cc(N3CCNCC3)c(F)cc2c1=O [CIPROFLOXACIN], which MIC is on record?
A: Its MIC is 0.31 µM (≈ 0.103 µg/mL).

Q: With COc1cc(O)c2c(c1)C(=O)c1cc(C)c(O)cc1C2=O [MACROSPORIN] as the compound, how does the MIC read?
A: The MIC was 15 µM (≈ 4.26 µg/mL).
